Assay [1] deals with Hsp90 client proteins Her2, Raf-1, and Akt. As to the kind of experiment: Western blot analysis of Hsp90 client protein degradation in MCF-7 cells. Format: cell-based, human. Conditions: for IC50: Homo sapiens, MCF7, 24 h, read-out: Hsp90 client protein degradation IC50s; for degradation of Hsp90 client proteins (Her2, Raf-1, Akt) / effect on actin (non Hsp90-dependent protein): MCF-7 cells, 24 h, western blot. In short, it runs like this: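 MCF-7 cells were seeded at 1×10^6 per dish and left to attach overnight. Test compound was added at varying concentrations and incubated 24 h at 37 °C, 5% CO2. Cells were then harvested and client protein levels analysed by western blot using a previously reported method.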
(In general: In western blotting, separated proteins are transferred to a membrane and probed.)

Assay [2] relates to Hsp90. It counts as biochemical, rabbit.
The subject of a further assay is MCF-7 cells. As to the kind of experiment: Anti-proliferation assay. It counts as cell-based, human. The essentials:
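MCF-7 cells were grown in 1:1 DMEM:Ham's F-12 with non-essential amino acids, 2 mM L-glutamine, penicillin/streptomycin and 10% FBS, at 37 °C and 5% CO2. They were seeded at 2000/well and left to attach overnight. Test compound was added at varying concentrations in DMSO (1% final) for 72 hr. Viable cells were measured by MTS/PMS and normalised to 1% DMSO wells as 100% proliferation.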

A further assay relates to Her2. As to the kind of experiment: Her2 ELISA in SKBr3 cells. It counts as cell-based, human. Conditions: for fold decrease in Her2 degradative activity for meta substituents: meta chloro or methoxy substituent on the benzamide. In short, it runs like this: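 SKBr3 cells were grown as for the proliferation assay, seeded at 3000/well, attached overnight, then given test compound at varying concentrations for 24 hr. Cells were washed with ice-cold PBS/1% Tween and fixed in -20 °C methanol (10 min, 4 °C), then blocked 1 hr in 5% BSA/PBST at rt. Rabbit anti-Her2 (1:500) went on overnight at 4 °C, then HRP anti-rabbit IgG (1:1000) for 2 hr at rt. Read-out was chemiluminescence on a luminometer.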
(In an ELISA, binding on a coated surface is turned into a signal by an enzyme label.)

The test system of assay [3] is Hsp90. The note with it: assay validation; cited from earlier work.

`CC(=O)NC1=C(c2ccc(Cl)cc2)C(=O)c2ccccc2C1=O` [Compound 3g]: in assay [1], the IC50 fell in the range of 10 to 20 µM; the “degradation of Hsp90 client proteins (Her2, Raf-1, Akt)” value (“degradation of Hsp90 client proteins” below) is “induced the degradation of these client proteins in a concentration-dependent manner”; the “effect on actin (non Hsp90-dependent protein)” value is listed as “no similar effects on actin”.
In the case of `COc1ccc(C2=C(NC(=O)c3ccc(OC)c(-c4cccc(OC)c4)c3)C(=O)c3ccccc3C2=O)cc1` [Compound 11, 3’,6-dimethoxy-N-(3-(4-methoxyphenyl)-1,4-dioxo-1,4-dihydronaphthalen-2-yl)biphenyl-3-carboxamide], the “inhibition of luciferase refolding (in words)” value in the assay with Hsp90 [2] was “unable to inhibit luciferase refolding”.
For `COc1cccc(-c2cc(C(=O)NC3=C(Cl)C(=O)c4ccccc4C3=O)ccc2OC)c1` [Compound 12], the “inhibition of luciferase refolding (in words)” value with Hsp90 [2] is “low micromolar activity”. The IC50 with MCF-7 cells (Homo sapiens, MCF7, read-out: anti-proliferative activity IC50) fell in the range of 1.7 to 3 µM. In assay [1], the IC50 was 10 to 20 µM; the “degradation of Hsp90 client proteins” value was “induced the degradation of these client proteins in a concentration-dependent manner”; the “effect on actin (non Hsp90-dependent protein)” value was “no similar effects on actin”.
In the case of `COc1ccc(C2=C(NC(=O)c3ccccc3Cl)C(=O)c3ccccc3C2=O)cc1` [Compound 13a], in assay [1], the IC50 was 5 to 10 µM; the “degradation of Hsp90 client proteins” value is reported as “induced the degradation of these client proteins in a concentration-dependent manner”; the “effect on actin (non Hsp90-dependent protein)” value is “no similar effects on actin”.
With `COc1ccc(C2=C(NC(=O)c3cccc(Cl)c3)C(=O)c3ccccc3C2=O)cc1` [Compound 13b], in the assay on Her2, the “fold decrease in Her2 degradative activity for meta substituents” value was 6 fold.
As for `COc1ccc(C2=C(NC(=O)c3cccc(OC)c3)C(=O)c3ccccc3C2=O)cc1` [Compound 13e], the “fold decrease in Her2 degradative activity for meta substituents” value with Her2 stood at 15 fold.
Take `COc1ccc(C2=C(NC(=O)c3cccc4ccccc34)C(=O)c3ccccc3C2=O)cc1` [Compound 13g]: the “fold decrease in Her2 activity compared to the corresponding benzamide (4d)” value with Her2 (vs 4d) is recorded as 3 fold.
In the case of `COc1ccc(C2=C(NC(=O)c3ccc4ccccc4c3)C(=O)c3ccccc3C2=O)cc1` [Compound 13h], the “Her2 degradative activity (in words)” value in the assay on Her2 is recorded as “complete loss of Her2 degradative activity”.
For `COc1ccc(C2=C(NC(=O)C3CCCCC3)C(=O)c3ccccc3C2=O)cc1` [Compound 13i], the “inhibition of luciferase refolding (in words)” value in the assay with Hsp90 [2] is reported as “low micromolar activity”.
Regarding `CC(=O)C1=C(c2ccccc2)C(=O)c2ccccc2C1=O` [HTS1], the “fold greater anti-proliferative activity against MCF-7 cells compared to SKBr3 cells” value in the assay with MCF-7 cells (MCF-7 vs SKBr3) is on record as 4 fold.
Consider `CO[C@@H]1[C@@H](OC(N)=O)[C@@H](O)[C@H](Oc2ccc3c(O)c(NC(=O)c4ccc(O)c(CC=C(C)C)c4)c(=O)oc3c2C)OC1(C)C` [novobiocin], for which the “reduction of luciferase renaturation by known Hsp90 inhibitors” value with Hsp90 [3] is reported as “significantly reduce the renaturation of luciferase”.
